The results in this text go back to ChEMBL document CHEMBL5107942, “Boron-based hybrids as novel scaffolds for the development of drugs with neuroprotective properties” (RSC Med Chem, 2021).

The subject of series [1] is SH-SY5Y. As to the kind of experiment: Neuroprotective activity against amyloid beta (1 to 42)-induced Alzheimer's disease model in human SH-SY5Y cells assessed as decrease in AChE activity at 50 uM incubated for 24 hrs by Colorimetric assay. It is filed as functional. On the set-up: scale not given: the % may be the effect or the level left. An outline of the steps: (§1)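 SH-SY5Y cells grown in DMEM:F12 with 10% FBS, differentiated with retinoic acid for 5 days, then serum-free medium with 10 μM retinoic acid plus 25 ng/mL BDNF, used within 10 days. Co-treated with 20 μM Aβ1-42 for 24 h; DMSO ≤0.1% vehicle. Cells lysed 15 min at room temperature, centrifuged; AChE measured in supernatant by colorimetric kit at 410 nm.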

In series [2] the test system is SH-SY5Y. The experiment in a line: Neuroprotective activity against amyloid beta (1 to 42)-induced neurotoxicity in human SH-SY5Y cells assessed as increase in cell viability at 0.1 to 100 uM incubated for 24 hrs by MTT assay. It is filed as functional, cell-based. As to conditions: dose 0.1-100 µM. An outline of the steps:
(§2)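 Differentiated SH-SY5Y cells co-treated 24 h with compound (0.1–100 μM) and Aβ1-42 (20 μM). Vehicle 0.1% DMSO; 1% Triton X positive control. MTT added for 3 h at 37 °C, formazan dissolved in DMSO, absorbance read at 570 nm. Mean ± SD from at least six independent experiments.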
(Tetrazolium dyes change colour on reduction, which living cells bring about.)

For series [3], the system named is SH-SY5Y. As to the kind of experiment: Neuroprotective activity against amyloid beta (1 to 42)-induced neurotoxicity in human SH-SY5Y cells assessed as increase in cell viability at 25 uM incubated for 24 hrs by MTT assay. The class given is functional. An outline of the steps:
as §2

Series [4] relates to SH-SY5Y. As to the kind of experiment: Neuroprotective activity against amyloid beta (1 to 42)-induced Alzheimer's disease model in human SH-SY5Y cells assessed as protection against amyloid beta (1 to 42)-induced nuclear integrity damage at 25 uM incubated for 24 hrs by Hoechst 33258 staining fluorescence microscopy. The class given is functional, cell-based. An outline of the steps:
(§3)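 RA/BDNF-differentiated SH-SY5Y cells incubated 24 h with Aβ1-42 (20 μM) alone or with test agent at 25 or 50 μM. Fixed in 4% paraformaldehyde in PBS, 30 min at 4 °C. Stained with 1 mM Hoechst 33258 for 5 min at room temperature. Nuclear morphology examined by fluorescence microscopy.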

The test system of series [5] is SH-SY5Y. The experiment in a line: Neuroprotective activity against amyloid beta (1 to 42)-induced neurotoxicity in human SH-SY5Y cells assessed as increase in cell viability at 50 uM incubated for 24 hrs by LDH release assay. The class given is functional. An outline of the steps: (§4)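 Differentiated SH-SY5Y cells exposed 24 h to compound with Aβ1-42 (20 μM). Supernatant mixed 1:1 with LDH reaction mixture and held 30 min at room temperature. Lactate-to-pyruvate conversion with NAD+ reduction read as absorbance at 490 nm. Mean ± SD, at least six independent experiments.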

Series [6] has as its system SH-SY5Y. The experiment in a line: Neuroprotective activity against amyloid beta (1 to 42)-induced Alzheimer's disease model in human SH-SY5Y cells assessed as reduction in necrosis rate incubated for 24 hrs by Annexin V-FITC/propidium iodide staining flow cytometry. It is filed as functional. Set-up: scale not given: the % may be the effect or the level left. An outline of the steps: (§5)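 Differentiated SH-SY5Y cells given 24 h Aβ1-42 (20 μM) with or without compound. 5 x 10^4 cells pelleted and resuspended in 1X binding buffer. Annexin V-FITC and PI added, 5 min in the dark, then fixed in 4% paraformaldehyde. Flow cytometry sorted cells into viable, early apoptotic, late apoptotic/necrotic and necrotic fractions.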

Series [7] relates to SH-SY5Y. As to the kind of experiment: Neuroprotective activity against amyloid beta (1 to 42)-induced Alzheimer's disease model in human SH-SY5Y cells assessed as protection against amyloid beta (1 to 42)-induced nuclear integrity damage at 50 uM incubated for 24 hrs by Hoechst 33258 staining fluorescence microscopy. The class given is functional, cell-based. In short, it runs like this:
as §3

For series [8], the system named is SH-SY5Y. The experiment in a line: Neuroprotective activity against amyloid beta (1 to 42)-induced Alzheimer's disease model in human SH-SY5Y cells assessed as reduction in necrosis rate at 25 to 50 uM incubated for 24 hrs by Annexin V-FITC/propidium iodide staining flow cytometry. The class given is functional, cell-based. To be noted: dose 25-50 µM, DDE = dose-dependent effect. In short, it runs like this: as §5
In general terms: Flow cytometry measures light scatter and fluorescence of single cells or particles in a stream.

Series [9] has as its system SH-SY5Y. The experiment in a line: Neuroprotective activity against amyloid beta (1 to 42)-induced neurotoxicity in human SH-SY5Y cells assessed as increase in cell viability at 25 uM incubated for 24 hrs by LDH release assay. The class given is functional. In short, it runs like this:
as §4

Series [10] concerns SH-SY5Y. As to the kind of experiment: Neuroprotective activity against amyloid beta (1 to 42)-induced neurotoxicity in human SH-SY5Y cells assessed as increase in cell viability at 50 uM incubated for 24 hrs by MTT assay. The class given is functional. An outline of the steps:
as §2

The test system of series [11] is SH-SY5Y. As to the kind of experiment: Neuroprotective activity against amyloid beta (1 to 42)-induced neurotoxicity in human SH-SY5Y cells assessed as increase in cell viability at 100 uM incubated for 24 hrs by MTT assay. It is filed as functional. In short, it runs like this: as §2
Series [12] is described as follows: Genotoxicity in human blood assessed as frequency of sister chromatid exchange at 0.1 to 100 uM by BrdU/Giemsa staining based fluorescence assay. To be noted: dose 0.1-100 µM. It is filed as toxicity, tissue-based. In short, it runs like this: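 Human peripheral blood cultured in PB-MAX karyotyping medium with phytohemagglutinin; compounds added just before incubation. BrdU added; demecolcine at 70 h 30 min. Then 0.075 M KCl hypotonic treatment, methanol/acetic acid (3:1) fixation, slides aged 3 days, fluorescence plus Giemsa staining. 25 second-division metaphases (42–46 chromosomes) scored per condition; result given as SCEs/cell.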

The test system of series [13] is SH-SY5Y. As to the kind of experiment: Antioxidant activity against amyloid beta (1 to 42)-induced Alzheimer's disease model in human SH-SY5Y cells assessed as decrease of TOS level at 50 uM. It is filed as functional, cell-based. In short, it runs like this:
(§6)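 Differentiated SH-SY5Y cells: grown in DMEM:F12 with 10% FBS, then 10 μg/mL retinoic acid for 5 days, then serum-free medium with 10 μM retinoic acid and 25 ng/mL BDNF. Co-exposed 24 h to Aβ1-42 (20 μM) plus compound. Vehicle 0.1% DMSO. Automated kits on culture samples. TAC: ABTS decolorization at 660 nm, Trolox calibration. TOS: ferrous-to-ferric chelator oxidation, H2O2 calibration, µM H2O2 equivalent/L. n = 6.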

For series [14], the system named is SH-SY5Y. The experiment in a line: Antioxidant activity against amyloid beta (1 to 42)-induced Alzheimer's disease model in human SH-SY5Y cells assessed as increase of TAC level at 25 uM by ABTS assay. It is filed as functional, cell-based. An outline of the steps:
as §6

For series [15], the system named is SH-SY5Y. As to the kind of experiment: Neuroprotective activity against amyloid beta (1 to 42)-induced Alzheimer's disease model in human SH-SY5Y cells assessed as decrease in AChE activity at 25 uM incubated for 24 hrs by Colorimetric assay. The class given is functional. Set-up: scale not given: the % may be the effect or the level left. In short, it runs like this: as §1

The test system of series [16] is SH-SY5Y. As to the kind of experiment: Neuroprotective activity against amyloid beta (1 to 42)-induced Alzheimer's disease model in human SH-SY5Y cells assessed as inhibition of apoptosis at 50 uM incubated for 24 hrs by Hoechst 33258 staining fluorescence microscopy. It is filed as functional, cell-based. In short, it runs like this: as §3
Series [17] relates to SH-SY5Y. As to the kind of experiment: Antioxidant activity against amyloid beta (1 to 42)-induced Alzheimer's disease model in human SH-SY5Y cells assessed as increase of TAC level at 50 uM by ABTS assay. The class given is functional, cell-based. In short, it runs like this:
as §6

The nature of series [18]: Induction of DNA damage in human blood assessed as increase in 8-OH-dG level at 0.1 to 100 uM incubated for 24 hrs. The class given is toxicity, tissue-based. As to conditions: dose 0.1-100 µM. An outline of the steps:
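Heparinized human peripheral blood cultured with phytohemagglutinin in PB-MAX medium, with compounds added at culture start. 8-OH-dG measured by competitive ELISA (8-OH-dG–AChE conjugate competing for monoclonal antibody). Detects free and DNA-incorporated 8-OH-dG. Read at 405–420 nm.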

The subject of series [19] is SH-SY5Y. As to the kind of experiment: Antioxidant activity against amyloid beta (1 to 42)-induced Alzheimer's disease model in human SH-SY5Y cells assessed as decrease of TOS level at 25 uM. It is filed as functional, cell-based. In short, it runs like this:
as §6

The test system of series [20] is SH-SY5Y. The experiment in a line: Neuroprotective activity against amyloid beta (1 to 42)-induced Alzheimer's disease model in human SH-SY5Y cells assessed as inhibition of apoptosis at 25 uM incubated for 24 hrs by Hoechst 33258 staining fluorescence microscopy. It is filed as functional, cell-based. In short, it runs like this: as §3
Series [21] has as its system SH-SY5Y. The experiment in a line: Neuroprotective activity against amyloid beta (1 to 42)-induced neurotoxicity in human SH-SY5Y cells assessed as increase in cell viability at 100 uM incubated for 24 hrs by LDH release assay. It is filed as functional. An outline of the steps: as §4
In general terms: LDH in the medium is a marker of cell lysis.

Activity calls are given as the source filed them. No cut-off for these calls is given here.

Regarding `CC1(C)C2CC3OB(CNC(=O)CCCC[C@H]4CCSS4)O[C@]3(C)C1C2` (stereo partly drawn), the Activity with SH-SY5Y [1] is 22.96%; in the series on SH-SY5Y [3], 25.14%; with SH-SY5Y [5] it was 67.37%; in the series on SH-SY5Y [6] it was 68.38%; in the series on SH-SY5Y [8] it was “Dde”; with SH-SY5Y [9], 62.91%. In addition, the Activity in the series on SH-SY5Y [10] is 29.94%; in the series with SH-SY5Y [11], 32.92%; in [12], “Non-Toxic”; in the series with SH-SY5Y [15], 18.77%; in series [18], “Non-Toxic”; with SH-SY5Y [21], 70.65%. Moreover, the outcome in the series with SH-SY5Y [2], in the series on SH-SY5Y [4], with SH-SY5Y [7], with SH-SY5Y [13], in the series on SH-SY5Y [14] and with SH-SY5Y [16] was Active. For the same compound, the outcome in the series on SH-SY5Y [17], in the series with SH-SY5Y [19] and in the series with SH-SY5Y [20] was Active.

As to `O=C(O)CCCCC1CCSS1` (stereo not drawn) [LIPOIC ACID, ALPHA], the Activity in the series with SH-SY5Y [1] was 16.66%; with SH-SY5Y [3], 14.78%; with SH-SY5Y [5] it was 58.68%; in the series on SH-SY5Y [6], 65.97%; with SH-SY5Y [8] it was “Dde”; in the series with SH-SY5Y [9], 53.05%. The Activity is given as 19.01% in the series with SH-SY5Y [10]; 20.73% with SH-SY5Y [11]; “Non-Toxic” in [12]; 13.17% in the series on SH-SY5Y [15]; “Non-Toxic” in series [18]; 59.86% with SH-SY5Y [21]. The outcome with SH-SY5Y [2], in the series on SH-SY5Y [4], in the series with SH-SY5Y [7], with SH-SY5Y [13], in the series on SH-SY5Y [14] and in the series on SH-SY5Y [16] was Active. Further, the outcome in the series on SH-SY5Y [17], with SH-SY5Y [19] and in the series on SH-SY5Y [20] was Active.

Consider `CC12CC3CC(C)(C1)CC(N)(C3)C2` [MEMANTINE], for which the Activity is 19.47% in the series with SH-SY5Y [1]; 17.27% in the series with SH-SY5Y [3]; 59.15% with SH-SY5Y [5]; 61.67% with SH-SY5Y [6]; “Dde” in the series with SH-SY5Y [8]; 56.81% with SH-SY5Y [9]. In addition, the Activity is on record as 19.38% with SH-SY5Y [10]; 17.08% in the series on SH-SY5Y [11]; “Non-Toxic” in [12]; 14.57% in the series with SH-SY5Y [15]; “Non-Toxic” in series [18]; 57.28% in the series on SH-SY5Y [21]. For the same compound, the outcome with SH-SY5Y [2], in the series on SH-SY5Y [4], with SH-SY5Y [7], in the series on SH-SY5Y [13], with SH-SY5Y [14] and in the series with SH-SY5Y [16] was Active. In addition, the result in the series with SH-SY5Y [17], with SH-SY5Y [19] and in the series on SH-SY5Y [20] was Active.
